# Assay results as given in ChEMBL document CHEMBL1122980, “Stereoselective metabolism of conformational analogues of warfarin by beta-naphthoflavone-inducible cytochrome P-450” (J Med Chem, 1985).
# Species: Rattus norvegicus
# Experiment: Rate of metabolism in liver microsomes (BNF treated rats)
# Type: ADME
# In short: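 Liver microsomes pooled from three male Sprague–Dawley rats (140–170 g) given BNF ip (80 mg/kg in corn oil) daily for 3 days, taken on day 4. Microsomal protein 2 mg/mL. Substrate added after 2-min equilibration, 200 μg/mL in acetone, or warfarin also in pH 7.4 phosphate buffer. Incubated 20 min at 37 °C, triplicate. Hydroxy metabolites quantified by GC/MS against deuterated internal standards. Rates given per nmol P-450 per min, mean ±SD.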
Structure (SMILES),RPF,Metabolism rate
CO[C@]1(C)C[C@H](c2ccccc2)c2c(c3cccc(O)c3oc2=O)O1,14.9 pM nM-1,–
COC1(C)C[C@H](c2ccccc2)c2c(c3ccc(O)cc3oc2=O)O1 (some centres undefined),19.3 pM nM-1,–
CC(=O)C[C@@H](c1ccccc1)c1c(O)c2cc(O)ccc2oc1=O,37.1 pmol/min/nmol,41.2 pmol/min/nmol P-450
COC1(C)C[C@H](c2ccccc2)c2c(c3cc(O)ccc3oc2=O)O1 (some centres undefined),20.3 pM nM-1,–
COC1(C)C[C@@H](c2ccc(O)cc2)c2c(c3ccccc3oc2=O)O1 (some centres undefined),64.8 pM nM-1,–
COC1(C)C[C@@H](c2ccccc2)c2c(c3cc(O)ccc3oc2=O)O1 (some centres undefined),14.8 pM nM-1,–
CO[C@@]1(C)C[C@H](c2ccccc2)c2c(c3cccc(O)c3oc2=O)O1,15.1 pM nM-1,–
CC(=O)C[C@H](c1ccccc1)c1c(O)c2cc(O)ccc2oc1=O,102 pmol/min/nmol,113.7 pmol/min/nmol P-450
COc1c([C@H](CC(C)=O)c2ccccc2)c(=O)oc2ccc(O)cc12,11.5 pM nM-1,–
COc1c([C@@H](CC(C)=O)c2ccccc2)c(=O)oc2ccc(O)cc12,19.1 pM nM-1,–
COc1c([C@H](CC(C)=O)c2ccccc2)c(=O)oc2cc(O)ccc12,8.3 pM nM-1,–
COC1(C)C[C@@H](c2ccccc2)c2c(c3ccc(O)cc3oc2=O)O1 (some centres undefined),13.9 pM nM-1,–
CC(=O)C[C@@H](c1ccccc1)c1c(O)c2ccc(O)cc2oc1=O,195 pmol/min/nmol,216.8 pmol/min/nmol P-450
CO[C@]1(C)C[C@@H](c2ccccc2)c2c(c3ccc(O)cc3oc2=O)O1,14.9 pM nM-1,–
CO[C@]1(C)C[C@@H](c2ccccc2)c2c(c3cc(O)ccc3oc2=O)O1,24.1 pM nM-1,–
CO[C@@]1(C)C[C@@H](c2ccccc2)c2c(c3cccc(O)c3oc2=O)O1,34.6 pM nM-1,–
COc1c([C@H](CC(C)=O)c2ccc(O)cc2)c(=O)oc2ccccc12,85.3 pM nM-1,–
CC(=O)C[C@@H](c1ccc(O)cc1)c1c(O)c2ccccc2oc1=O,–,13.7 pmol/min/nmol P-450
CO[C@]1(C)C[C@@H](c2ccc(O)cc2)c2c(c3ccccc3oc2=O)O1,73.5 pM nM-1,–
CO[C@]1(C)C[C@H](c2ccccc2)c2c(c3ccc(O)cc3oc2=O)O1,12.8 pM nM-1,–
CO[C@]1(C)C[C@H](c2ccc(O)cc2)c2c(c3ccccc3oc2=O)O1,52 pM nM-1,–
COc1c([C@@H](CC(C)=O)c2ccc(O)cc2)c(=O)oc2ccccc12,47.8 pM nM-1,–
COC1(C)C[C@H](c2ccc(O)cc2)c2c(c3ccccc3oc2=O)O1 (some centres undefined),76.2 pM nM-1,–
CO[C@]1(C)C[C@@H](c2ccccc2)c2c(c3cccc(O)c3oc2=O)O1,42.8 pM nM-1,–
COc1c([C@@H](CC(C)=O)c2ccccc2)c(=O)oc2cc(O)ccc12,31.2 pM nM-1,–
CC(=O)C[C@H](c1ccc(O)cc1)c1c(O)c2ccccc2oc1=O,–,22.4 pmol/min/nmol P-450
